Source: PubChem BioAssay
Inconclusive results are not listed.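 Rule for the calls, unless noted: active = RAM network inhibition above 8.4% in each of two replicates, 3 SD over the compound average; inconclusive = above 8.4% inhibition in only one replicate; inactive = 8.4% inhibition or less in each replicate.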

Assays:
[1] = S. cerevisiae growth inhibition in permissive medium (OD615), pilot counter-assay for S. cerevisiae lifespan shortening project, permissive growth control (AID 705;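 active = growth inhibition above 25% in both replicates, a cutoff set 3 SD above the mean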); conditions: OD615, 24 h, at 10 µM, hits give high values
Summary of the method: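 assay system = Saccharomyces cerevisiae strain carrying genetically modified DeaD replicative-lifespan system | technique = absorbance (optical density) at 615 nm | buffer or medium = permissive raffinose/galactose medium | timing = cells pre-grown 4 h, then 24 h compound exposure, 30 °C humidified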

[2] = S. cerevisiae growth inhibition in restrictive medium, OD615, pilot screen, restrictive growth control, yeast lifespan reduction project (AID 706;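 active = growth inhibition above a set limit, 3 SD over mean compound inhibition, in both replicates, cut at about 43% in these data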;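 note: modified DeaD lifespan yeast strain shifted to restrictive glucose medium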); conditions: OD615, 48 h, at 10 µM, hits give high values
Summary of the method: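 System: modified S. cerevisiae. Buffer or medium: CSMM-D glucose medium. Incubation: 4 h pre-growth plus 48 h compound exposure, 30 °C. Detection: absorbance (optical density) measured at 615 nm.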

[3] = doxorubicin toxicity protection in MRP-1 cells – H69AR cells, CellTiter-Glo, duplicate, MRP-1 activator project, pilot screen (AID 807;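 active = viability increase at or above a cutoff of the median across tested compounds plus 3 SD, cut at about 8.5% in these data, passing the limit was not always enough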;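 note: compound pretreatment 18-22 h then 72 h combined with doxorubicin; 0% = doxorubicin alone and 100% = vehicle without doxorubicin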); conditions: H69AR viability with doxorubicin, CellTiter-Glo luminescence; at 10 µM; hits give high values
[4] = viability of HCT116 without oncogenic beta-catenin – human colon tumor cells, pilot screen (AID 823;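 active = cell viability at or below a set limit in both duplicate runs, the limit being the all-compound median minus 4 SD, cut at about 23% in these data, passing the limit was not always enough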;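 note: 0% = wells killed by 20 µM Hyamine and 100% = untreated DMSO cell wells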); conditions: HCT116 beta-catenin knockout viability, CellTiter-Glo, 60 h; at 10 µM; hits give low values
[5] = viability of PTEN-null HCT116 cells – cell-based, HCT116 clonal line, CellTiter-Glo, pilot screen (AID 824;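 active = viability at or below 27.92% in each of two runs, the all-compound median minus 4 SD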;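 note: 0% = 20 µM Hyamine control and 100% = vehicle cell control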); conditions: HCT116 PTEN-deleted viability, 60 h, at 10 µM, hits give low values
[6] = RAM pathway blockade in budding yeast – dse1pr::URA3 reporter, 5-FOA selection, pilot screen (AID 869;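 active = inhibition over a set limit, the all-compound mean plus 3 SD, in both replicate runs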;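 note: 0% = DMSO wells with no growth and 100% = 10 µM 1-NA-PP1 with full growth; RAM network block rescues cells from 5-FOA so hits raise OD615 growth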); conditions: S. cerevisiae dse1pr::URA3 5-FOA growth, OD615, 2 d; at 10 µM; hits give high values; strain carries analog-sensitive mutant Cbk1 kinase
[7] = RAM signaling pathway blockade in yeast – S. cerevisiae, Pdr1DBD-CYC8 efflux-inhibited sensitized strain, primary screen (AID 1298);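 note: 0% = DMSO untreated cells without growth and 100% = 10 µM 1-NA-PP1 full growth; higher means more yeast growth rescued from 5-FOA killing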; conditions: S. cerevisiae cbk1-as DSE1-URA3 strain, 5-FOA growth OD615, 2 d; at 50 µM; hits give high values

Cc1cccc(N(C(=O)Nc2ccccc2)C2=NCC(C)S2)c1 (configuration not stated)
inactive: growth inhibition [1] -14.6% | growth inhibition [2] -6.9% | viability increase [3] 0.22% | viability [4] 103% | viability [5] 94.4% | inhibition [6] -0.8% | RAM network inhibition [7] 2.52%

COC(=O)C1Sc2[nH]c(=O)sc2C(c2ccc(Cl)cc2)C1C(=O)OC (configuration not stated)
inactive: growth inhibition [1] -14.8% | growth inhibition [2] -14.8% | viability increase [3] -5.67% | viability [4] 91.3% | viability [5] 88.7% | inhibition [6] 4.36% | RAM network inhibition [7] 2.45%

CCC(C)OC(=O)C1=C(C)NC(=O)NC1c1ccc(F)cc1 (configuration not stated)
inactive: growth inhibition [1] -8.18% | growth inhibition [2] -18.7% | viability increase [3] -2.13% | viability [4] 97% | viability [5] 92.7% | inhibition [6] 1.36% | RAM network inhibition [7] 2.77%

Cn1c(NC(=O)C2CC2)cc(=O)n(C)c1=O
inactive: growth inhibition [1] 0.21% | growth inhibition [2] 1.9% | viability increase [3] -0.62% | viability [4] 99% | viability [5] 104% | inhibition [6] 1.01% | RAM network inhibition [7] -1.84%

CCOC(=O)N1CCN(C(=O)c2cnn3ccccc23)CC1
inactive: growth inhibition [1] -9.02% | growth inhibition [2] -2.02% | viability increase [3] -1.3% | viability [4] 103% | viability [5] 100% | inhibition [6] 4.82% | RAM network inhibition [7] -1.68%

CC1CCCCN1CCCNC(=O)C1CCN(c2nc3ccccc3o2)CC1 (configuration not stated)
inactive: growth inhibition [1] -2.48% | growth inhibition [2] -4.11% | viability increase [3] -0.83% | viability [4] 99.9% | viability [5] 97.8% | inhibition [6] 0.5% | RAM network inhibition [7] 3.1%

O=C(Cn1cc2c(n1)CCCC2)NCc1cccs1
inactive: growth inhibition [1] -4.03% | growth inhibition [2] -3.48% | viability increase [3] -0.37% | viability [4] 105% | viability [5] 93% | inhibition [6] 1.2% | RAM network inhibition [7] 0.81%

Cn1cnnc1SCC(=O)Nc1ccccc1
inactive: growth inhibition [1] -6.99% | growth inhibition [2] -16.3% | viability increase [3] 2.03% | viability [4] 100% | viability [5] 102% | inhibition [6] -0.32% | RAM network inhibition [7] 1.79%

CCN(C(=O)COC(=O)C(Cc1ccccc1)N1C(=O)c2ccccc2C1=O)C1CCS(=O)(=O)C1 (configuration not stated)
inactive: growth inhibition [1] -4.4% | growth inhibition [2] -18.5% | viability increase [3] 0.46% | viability [4] 97.4% | viability [5] 99.5% | inhibition [6] 0.495% | RAM network inhibition [7] 2.8%

COc1cccc(N(CC(=O)NCc2cccnc2)S(C)(=O)=O)c1
inactive: growth inhibition [1] -11.3% | growth inhibition [2] -4.04% | viability increase [3] -1.47% | viability [4] 95.1% | viability [5] 94.6% | inhibition [6] 0.625% | RAM network inhibition [7] 3.01%

Cc1occc1-c1nc(-c2ccccn2)no1
inactive: growth inhibition [1] -14.3% | growth inhibition [2] 3.22% | viability increase [3] -4.5% | viability [4] 71.2% | viability [5] 67.7% | inhibition [6] 0.16% | RAM network inhibition [7] 1.6%

CC(=O)N1CCc2c(sc(NC(=O)c3ccc4c(c3)OCCO4)c2C#N)C1
inactive: growth inhibition [1] -0.37% | growth inhibition [2] -8.73% | viability increase [3] -6.36% | viability [4] 35% | viability [5] 35.4% | inhibition [6] 2.62% | RAM network inhibition [7] 4.02%

COCc1cc(C)nc2sc3c(=O)n(Cc4ccco4)nnc3c12
inactive: growth inhibition [1] -8.08% | growth inhibition [2] -13.3% | viability increase [3] -1.93% | viability [4] 100% | viability [5] 90.7% | inhibition [6] 4.2% | RAM network inhibition [7] 4.8%

CCOC(=O)CNC(=O)CSc1nc2sc(C)c(C)c2c(=O)n1C
inactive: growth inhibition [1] -0.13% | growth inhibition [2] 34.3% | viability increase [3] -3.44% | viability [4] 98.4% | viability [5] 97.6% | inhibition [6] 3.61% | RAM network inhibition [7] 5.94%

COc1ccc(C2c3c(oc4ccc(F)cc4c3=O)C(=O)N2CCN2CCOCC2)cc1OC (configuration not stated)
inactive: growth inhibition [1] -0.77% | growth inhibition [2] 4.3% | viability increase [3] -1.12% | viability [4] 107% | viability [5] 108% | inhibition [6] 0.315% | RAM network inhibition [7] 2.7%

CSc1cccc(NC(=O)CN(c2cc(C)ccc2C)S(C)(=O)=O)c1
inactive: growth inhibition [1] -4.02% | growth inhibition [2] -2.52% | viability increase [3] -3.54% | viability [4] 77.4% | viability [5] 79.8% | inhibition [6] -0.95% | RAM network inhibition [7] 1.46%

Cc1csc(=NC(=O)c2ccccc2)n1Cc1ccco1
inactive: growth inhibition [1] -16.8% | growth inhibition [2] -36% | viability increase [3] -2.24% | viability [4] 87.9% | viability [5] 89.9% | inhibition [6] 1.38% | RAM network inhibition [7] 3.14%

Cc1ccc(C(=O)c2ccccc2C(=O)O)c(O)c1
inactive: growth inhibition [1] -15.6% | growth inhibition [2] -4.92% | viability increase [3] 0.69% | viability [4] 94.8% | viability [5] 106% | inhibition [6] 0.835% | RAM network inhibition [7] 5.69%

Cc1ccc(C(=O)Nc2ccc(S(=O)(=O)N3CCN(C)CC3)cc2)o1
inactive: growth inhibition [1] -8.11% | growth inhibition [2] -0.785% | viability increase [3] -0.32% | viability [4] 104% | viability [5] 103% | inhibition [6] 1.32% | RAM network inhibition [7] 3.17%

COc1ccc(C)cc1NC(=O)c1ccoc1C
inactive: growth inhibition [1] -1.21% | growth inhibition [2] 4.09% | viability increase [3] 0.93% | viability [4] 99.5% | viability [5] 87.8% | inhibition [6] 0.62% | RAM network inhibition [7] 7.87%

CC(NC(=O)c1ccco1)C(c1cccs1)N1CCOCC1 (configuration not stated)
inactive: growth inhibition [1] -6.95% | growth inhibition [2] 7.38% | viability increase [3] -2.37% | viability [4] 101% | viability [5] 99.5% | inhibition [6] 0.88% | RAM network inhibition [7] 1.38%

CN(C)c1nc(N)nc(N(c2ccccc2)c2ccccc2)n1
inactive: growth inhibition [1] -12.3% | growth inhibition [2] -28.1% | viability increase [3] -2.5% | viability [4] 93.6% | viability [5] 90.8% | inhibition [6] -0.635% | RAM network inhibition [7] 2.96%

COCCOC(=O)C1=C(C)NC(=O)NC1c1ccc(OC(=O)c2ccco2)c(OC)c1 (configuration not stated)
inactive: growth inhibition [1] 7.03% | growth inhibition [2] -14.5% | viability increase [3] -2.68% | viability [4] 97.8% | viability [5] 92.7% | inhibition [6] 2.5% | RAM network inhibition [7] 4.12%

O=C(CCS(=O)(=O)c1cccc2nonc12)NCCc1ccccc1Cl
inactive: growth inhibition [1] -1.5% | growth inhibition [2] -9.76% | viability increase [3] -5.15% | viability [4] 91.2% | viability [5] 82.9% | inhibition [6] 1.33% | RAM network inhibition [7] 4.14%

Cc1cccc(NS(=O)(=O)c2ccccc2)n1
inactive: growth inhibition [1] -4.51% | growth inhibition [2] 11.2% | viability increase [3] 2.49% | viability [4] 106% | viability [5] 104% | inhibition [6] 0.75% | RAM network inhibition [7] 0.26%

CC(C)(Oc1ccc(Cl)cc1)C(=O)NCc1ccco1
inactive: growth inhibition [1] -1.12% | growth inhibition [2] -0.2% | viability increase [3] -4.22% | viability [4] 87.2% | viability [5] 80% | inhibition [6] 1.18% | RAM network inhibition [7] 5.92%

COc1ccc(N2CCN(c3cc(=O)n(Cc4ccc(F)cc4)c(=O)[nH]3)CC2)cc1
inactive: growth inhibition [1] -4.88% | growth inhibition [2] 1.23% | viability increase [3] -2.97% | viability [4] 92.9% | viability [5] 86.3% | inhibition [6] 0.215% | RAM network inhibition [7] 9.17%

CCOC(=O)CSc1nc(N)nc(C)c1Br
inactive: growth inhibition [1] -0.46% | growth inhibition [2] -3.4% | viability increase [3] -2.62% | viability [4] 103% | viability [5] 104% | inhibition [6] 0.49% | RAM network inhibition [7] 0.51%

CC(=O)c1c(NCc2ccccc2)nc(=O)n(-c2ccccc2)c1C
inactive: growth inhibition [1] -4.12% | growth inhibition [2] 4.42% | viability increase [3] -1.28% | viability [4] 94.7% | viability [5] 97% | inhibition [6] 1.98% | RAM network inhibition [7] 4.07%

CN(CCNC(=O)C1CC(=O)N(C2CCCC2)C1)Cc1ccccc1 (configuration not stated)
inactive: growth inhibition [1] -2.86% | growth inhibition [2] 0.485% | viability increase [3] -0.98% | viability [4] 98.6% | viability [5] 98.3% | inhibition [6] 0.74% | RAM network inhibition [7] 0.52%

CCn1c(CNC(=O)COC)nc2ccccc21
inactive: growth inhibition [1] -5.41% | growth inhibition [2] 0.165% | viability increase [3] 0.97% | viability [4] 105% | viability [5] 97.2% | inhibition [6] 0.7% | RAM network inhibition [7] 5.67%

O=C(Nc1nnc(-c2ccc3c(c2)CCCC3)o1)C1COc2ccccc2O1 (configuration not stated)
inactive: growth inhibition [1] 5.39% | growth inhibition [2] 23% | viability increase [3] -2.7% | viability [4] 44.3% | viability [5] 51.1% | inhibition [6] 0.315% | RAM network inhibition [7] -1.78%

CCCOc1ccccc1C1NC(=O)NC(C)=C1C(=O)OCCOC(C)C (configuration not stated)
inactive: growth inhibition [1] -12.9% | growth inhibition [2] -13.2% | viability increase [3] -2.17% | viability [4] 89.5% | viability [5] 91.4% | inhibition [6] 0.325% | RAM network inhibition [7] 5.61%

CCCS(=O)(=O)n1nc(-c2ccc(OC)cc2OC)cc1N
inactive: growth inhibition [1] -6.52% | growth inhibition [2] -22.5% | viability increase [3] -2.51% | viability [4] 101% | viability [5] 102% | inhibition [6] -0.255% | RAM network inhibition [7] 4.63%

C=CCOc1ccc(/C(O)=C2/C(=O)C(=O)N(CCCn3ccnc3)C2c2cccs2)cc1 (configuration not stated)
inactive: growth inhibition [1] -13.8% | growth inhibition [2] 0.445% | viability increase [3] 1.46% | viability [4] 95.2% | viability [5] 98.6% | inhibition [6] -0.285% | RAM network inhibition [7] 1.02%

O=C(c1cc2ccccc2cc1OCC(O)CN1CCCCC1)N1CCCCC1 (configuration not stated)
inactive: growth inhibition [1] 2.48% | growth inhibition [2] 0.51% | viability increase [3] -4.18% | viability [4] 86.6% | viability [5] 83.5% | inhibition [6] 0.285% | RAM network inhibition [7] -0.89%
